What was measured:
[1] = biological target: Dual specificity tyrosine-phosphorylation-regulated kinase 1A (Homo sapiens) (UniProt Q13627); test: Inhibition of human recombinant DYRK1A at 40 nM in presence of ATP by radiometric assay relative to control
[2] = biological target: Death-associated protein kinase 3 (Homo sapiens) (UniProt O43293); test: Inhibition of human recombinant DAPK3 at 40 nM related to control ULK1
[3] = biological target: Tyrosine-protein kinase HCK (Homo sapiens) (UniProt P08631); test: Inhibition of human recombinant HCK at 40 nM in presence of ATP by radiometric assay relative to control
Tyrosine-protein kinase HCK (Homo sapiens), sequence (P08631 2-526 limits assumed): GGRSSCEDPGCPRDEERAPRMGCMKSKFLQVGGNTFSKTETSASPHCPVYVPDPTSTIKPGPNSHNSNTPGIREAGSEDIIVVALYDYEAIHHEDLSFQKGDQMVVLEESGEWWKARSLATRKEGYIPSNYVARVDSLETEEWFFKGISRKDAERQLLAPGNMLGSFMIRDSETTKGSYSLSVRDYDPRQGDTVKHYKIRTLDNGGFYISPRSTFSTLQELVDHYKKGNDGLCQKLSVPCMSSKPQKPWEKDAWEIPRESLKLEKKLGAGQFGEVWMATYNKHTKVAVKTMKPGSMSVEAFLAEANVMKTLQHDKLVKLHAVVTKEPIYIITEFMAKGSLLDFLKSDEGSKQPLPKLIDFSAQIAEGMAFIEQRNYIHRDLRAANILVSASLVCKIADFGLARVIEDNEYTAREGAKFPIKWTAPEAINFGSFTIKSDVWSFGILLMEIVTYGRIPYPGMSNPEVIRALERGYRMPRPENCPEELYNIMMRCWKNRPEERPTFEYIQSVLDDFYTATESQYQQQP

[4] = biological target: T1, Testis-specific serine/threonine-protein kinase 1 (Homo sapiens) (UniProt Q9BXA7); test: Inhibition of human recombinant TSSK1 at 40 nM in presence of ATP by radiometric assay relative to control
T1 sequence (whole entry): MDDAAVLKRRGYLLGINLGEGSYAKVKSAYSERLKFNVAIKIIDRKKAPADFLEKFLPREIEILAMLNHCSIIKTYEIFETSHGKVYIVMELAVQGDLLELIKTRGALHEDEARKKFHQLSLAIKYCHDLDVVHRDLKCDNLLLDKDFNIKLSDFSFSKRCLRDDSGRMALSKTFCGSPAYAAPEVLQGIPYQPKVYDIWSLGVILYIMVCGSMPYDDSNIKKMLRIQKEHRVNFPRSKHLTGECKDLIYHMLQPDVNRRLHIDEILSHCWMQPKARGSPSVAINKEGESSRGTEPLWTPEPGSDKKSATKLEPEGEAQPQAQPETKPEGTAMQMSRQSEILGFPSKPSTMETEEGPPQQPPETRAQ

[5] = biological target: T2, Eukaryotic elongation factor 2 kinase (Homo sapiens) (UniProt O00418); test: Inhibition of human recombinant eEF2K at 40 nM related to control ULK1
T2 sequence (whole entry): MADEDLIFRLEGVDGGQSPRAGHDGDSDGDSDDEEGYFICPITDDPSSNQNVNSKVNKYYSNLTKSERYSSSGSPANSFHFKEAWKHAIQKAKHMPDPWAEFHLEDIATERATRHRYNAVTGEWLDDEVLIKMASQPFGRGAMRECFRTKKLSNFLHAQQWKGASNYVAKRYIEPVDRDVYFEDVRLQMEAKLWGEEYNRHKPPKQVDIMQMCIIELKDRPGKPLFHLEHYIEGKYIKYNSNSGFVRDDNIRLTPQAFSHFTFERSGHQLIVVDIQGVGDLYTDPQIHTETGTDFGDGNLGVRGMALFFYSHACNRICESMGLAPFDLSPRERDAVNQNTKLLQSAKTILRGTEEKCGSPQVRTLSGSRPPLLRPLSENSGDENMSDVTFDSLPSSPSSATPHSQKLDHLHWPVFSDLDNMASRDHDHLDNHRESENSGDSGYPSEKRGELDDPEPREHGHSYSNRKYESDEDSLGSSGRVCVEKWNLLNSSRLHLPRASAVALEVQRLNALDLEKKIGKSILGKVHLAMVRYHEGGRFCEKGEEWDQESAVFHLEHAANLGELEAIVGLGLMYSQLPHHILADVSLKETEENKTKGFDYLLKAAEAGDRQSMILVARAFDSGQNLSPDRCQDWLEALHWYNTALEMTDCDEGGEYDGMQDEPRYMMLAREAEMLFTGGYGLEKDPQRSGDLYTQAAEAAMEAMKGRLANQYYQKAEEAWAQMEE

[6] = biological target: Cyclin-dependent kinase 5 (Homo sapiens) (UniProt Q00535); test: Inhibition of human recombinant CDK5 at 40 nM in presence of ATP by radiometric assay relative to control
Cyclin-dependent kinase 5 (Homo sapiens), sequence (Q00535 whole entry, looked up): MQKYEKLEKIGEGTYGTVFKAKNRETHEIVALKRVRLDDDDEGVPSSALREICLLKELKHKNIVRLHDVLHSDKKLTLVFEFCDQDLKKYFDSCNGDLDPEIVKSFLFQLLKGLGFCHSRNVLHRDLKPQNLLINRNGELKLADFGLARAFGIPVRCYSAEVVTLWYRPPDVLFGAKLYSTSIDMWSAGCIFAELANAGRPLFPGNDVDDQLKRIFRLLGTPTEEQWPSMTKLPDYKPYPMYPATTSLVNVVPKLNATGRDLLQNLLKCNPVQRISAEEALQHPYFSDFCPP

[7] = biological target: Serine/threonine-protein kinase Nek6 (Homo sapiens) (UniProt Q9HC98); test: Inhibition of human recombinant NEK6 at 40 nM related to control ULK1
[8] = biological target: SRSF protein kinase 2 (Homo sapiens) (UniProt P78362); test: Inhibition of human recombinant SRPK2 at 40 nM related to control ULK1
SRSF protein kinase 2 (Homo sapiens), sequence (P78362 whole entry, looked up): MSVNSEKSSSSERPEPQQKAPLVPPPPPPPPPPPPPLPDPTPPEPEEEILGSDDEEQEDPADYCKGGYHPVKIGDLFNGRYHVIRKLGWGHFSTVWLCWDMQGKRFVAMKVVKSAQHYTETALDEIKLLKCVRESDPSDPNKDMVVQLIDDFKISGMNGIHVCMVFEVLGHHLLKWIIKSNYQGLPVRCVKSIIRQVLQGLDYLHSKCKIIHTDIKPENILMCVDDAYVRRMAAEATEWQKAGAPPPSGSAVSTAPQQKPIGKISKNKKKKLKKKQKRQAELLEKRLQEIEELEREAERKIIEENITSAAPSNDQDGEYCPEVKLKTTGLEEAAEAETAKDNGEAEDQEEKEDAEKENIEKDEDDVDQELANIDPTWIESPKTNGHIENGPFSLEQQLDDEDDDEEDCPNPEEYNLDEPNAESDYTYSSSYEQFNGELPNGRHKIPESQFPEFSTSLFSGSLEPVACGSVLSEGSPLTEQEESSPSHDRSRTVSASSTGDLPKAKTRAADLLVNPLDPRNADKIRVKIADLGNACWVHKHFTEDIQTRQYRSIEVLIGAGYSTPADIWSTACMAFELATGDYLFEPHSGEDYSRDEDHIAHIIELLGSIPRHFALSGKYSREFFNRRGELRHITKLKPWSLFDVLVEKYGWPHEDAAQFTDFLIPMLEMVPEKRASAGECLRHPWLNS

[9] = biological target: Dual specificity protein kinase CLK3 (Homo sapiens) (UniProt P49761); test: Inhibition of human recombinant CLK3 at 40 nM in presence of ATP by radiometric assay relative to control
Dual specificity protein kinase CLK3 (Homo sapiens), sequence (P49761 whole entry, looked up): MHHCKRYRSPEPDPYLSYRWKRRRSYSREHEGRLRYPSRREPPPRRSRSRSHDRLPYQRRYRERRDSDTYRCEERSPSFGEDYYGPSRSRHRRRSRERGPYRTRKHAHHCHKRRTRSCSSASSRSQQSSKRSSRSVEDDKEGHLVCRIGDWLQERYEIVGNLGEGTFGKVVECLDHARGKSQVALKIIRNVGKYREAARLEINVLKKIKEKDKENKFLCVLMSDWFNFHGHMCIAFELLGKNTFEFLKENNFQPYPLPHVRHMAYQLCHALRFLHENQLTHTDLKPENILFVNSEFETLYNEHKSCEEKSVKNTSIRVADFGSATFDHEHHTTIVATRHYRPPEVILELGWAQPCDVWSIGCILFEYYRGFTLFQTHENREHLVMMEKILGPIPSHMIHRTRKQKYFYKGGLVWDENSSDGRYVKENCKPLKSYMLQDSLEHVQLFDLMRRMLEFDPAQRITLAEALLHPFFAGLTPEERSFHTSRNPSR

[10] = biological target: Mitogen-activated protein kinase kinase kinase kinase 1 (Homo sapiens) (UniProt Q92918); test: Inhibition of human recombinant HPK1 at 40 nM in presence of ATP by radiometric assay relative to control
Mitogen-activated protein kinase kinase kinase kinase 1 (Homo sapiens), sequence (Q92918 whole entry, looked up, canonical isoform): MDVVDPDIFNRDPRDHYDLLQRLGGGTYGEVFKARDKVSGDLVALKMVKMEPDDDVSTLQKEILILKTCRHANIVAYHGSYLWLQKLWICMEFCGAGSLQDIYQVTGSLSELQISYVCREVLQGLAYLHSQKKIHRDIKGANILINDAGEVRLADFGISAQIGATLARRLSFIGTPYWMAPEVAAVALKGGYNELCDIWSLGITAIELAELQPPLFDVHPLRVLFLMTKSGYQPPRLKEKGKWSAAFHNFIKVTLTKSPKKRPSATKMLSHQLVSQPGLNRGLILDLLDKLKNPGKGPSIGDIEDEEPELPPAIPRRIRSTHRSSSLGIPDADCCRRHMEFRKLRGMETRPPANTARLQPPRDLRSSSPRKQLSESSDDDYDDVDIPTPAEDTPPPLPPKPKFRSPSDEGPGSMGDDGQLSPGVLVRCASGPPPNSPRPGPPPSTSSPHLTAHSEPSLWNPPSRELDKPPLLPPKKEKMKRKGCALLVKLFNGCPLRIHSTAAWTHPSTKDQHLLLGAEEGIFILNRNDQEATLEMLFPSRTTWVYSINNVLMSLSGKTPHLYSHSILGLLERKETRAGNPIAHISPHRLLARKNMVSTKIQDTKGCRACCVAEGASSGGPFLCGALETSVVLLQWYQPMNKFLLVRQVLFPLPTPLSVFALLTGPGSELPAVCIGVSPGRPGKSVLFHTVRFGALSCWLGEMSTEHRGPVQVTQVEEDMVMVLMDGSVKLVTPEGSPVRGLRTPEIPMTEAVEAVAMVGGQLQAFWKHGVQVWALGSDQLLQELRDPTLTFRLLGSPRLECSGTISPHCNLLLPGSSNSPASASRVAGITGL

[11] = biological target: Casein kinase I isoform gamma-2 (Homo sapiens) (UniProt P78368); test: Inhibition of human recombinant CK1g2 at 15 nM in presence of ATP by radiometric assay relative to control
Casein kinase I isoform gamma-2 (Homo sapiens), sequence (P78368 whole entry, looked up, canonical isoform): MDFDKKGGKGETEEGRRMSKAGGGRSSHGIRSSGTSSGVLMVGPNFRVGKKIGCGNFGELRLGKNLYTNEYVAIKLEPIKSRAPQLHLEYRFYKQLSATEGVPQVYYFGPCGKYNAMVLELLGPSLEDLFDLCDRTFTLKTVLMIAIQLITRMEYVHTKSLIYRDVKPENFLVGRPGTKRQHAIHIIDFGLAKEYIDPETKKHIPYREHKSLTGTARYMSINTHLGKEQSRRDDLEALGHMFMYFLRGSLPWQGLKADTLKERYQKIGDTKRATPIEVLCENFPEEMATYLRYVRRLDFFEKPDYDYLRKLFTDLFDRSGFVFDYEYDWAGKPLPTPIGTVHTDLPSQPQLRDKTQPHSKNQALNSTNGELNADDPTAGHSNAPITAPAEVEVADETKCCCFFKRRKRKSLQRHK

[12] = biological target: Calcium/calmodulin-dependent protein kinase type II subunit beta (Homo sapiens) (UniProt Q13554); test: Inhibition of human recombinant CaMK2b at 15 nM in presence of ATP by radiometric assay relative to control
Calcium/calmodulin-dependent protein kinase type II subunit beta (Homo sapiens), sequence (Q13554 whole entry): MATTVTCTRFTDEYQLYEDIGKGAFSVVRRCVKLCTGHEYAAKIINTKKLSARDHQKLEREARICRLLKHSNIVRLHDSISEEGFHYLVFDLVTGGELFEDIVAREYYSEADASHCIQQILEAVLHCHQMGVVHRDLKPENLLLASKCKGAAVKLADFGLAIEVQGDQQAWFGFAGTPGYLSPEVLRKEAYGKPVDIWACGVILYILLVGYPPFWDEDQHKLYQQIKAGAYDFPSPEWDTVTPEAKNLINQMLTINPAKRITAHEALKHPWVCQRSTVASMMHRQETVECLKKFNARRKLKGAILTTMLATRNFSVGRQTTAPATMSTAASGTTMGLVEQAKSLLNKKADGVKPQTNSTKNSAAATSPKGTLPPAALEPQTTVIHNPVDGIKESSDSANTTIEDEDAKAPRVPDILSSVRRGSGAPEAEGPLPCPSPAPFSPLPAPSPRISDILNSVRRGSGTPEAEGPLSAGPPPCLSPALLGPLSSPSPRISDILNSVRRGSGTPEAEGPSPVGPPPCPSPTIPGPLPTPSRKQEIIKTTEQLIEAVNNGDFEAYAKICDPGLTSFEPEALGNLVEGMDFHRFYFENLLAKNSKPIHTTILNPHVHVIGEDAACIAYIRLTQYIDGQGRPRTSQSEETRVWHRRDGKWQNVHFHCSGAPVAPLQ

[13] = biological target: Serine/threonine-protein kinase 4 (Homo sapiens) (UniProt Q13043); test: Inhibition of human recombinant MST1 at 500 nM related to control ULK1
Serine/threonine-protein kinase 4 (Homo sapiens), sequence (Q13043 whole entry, looked up): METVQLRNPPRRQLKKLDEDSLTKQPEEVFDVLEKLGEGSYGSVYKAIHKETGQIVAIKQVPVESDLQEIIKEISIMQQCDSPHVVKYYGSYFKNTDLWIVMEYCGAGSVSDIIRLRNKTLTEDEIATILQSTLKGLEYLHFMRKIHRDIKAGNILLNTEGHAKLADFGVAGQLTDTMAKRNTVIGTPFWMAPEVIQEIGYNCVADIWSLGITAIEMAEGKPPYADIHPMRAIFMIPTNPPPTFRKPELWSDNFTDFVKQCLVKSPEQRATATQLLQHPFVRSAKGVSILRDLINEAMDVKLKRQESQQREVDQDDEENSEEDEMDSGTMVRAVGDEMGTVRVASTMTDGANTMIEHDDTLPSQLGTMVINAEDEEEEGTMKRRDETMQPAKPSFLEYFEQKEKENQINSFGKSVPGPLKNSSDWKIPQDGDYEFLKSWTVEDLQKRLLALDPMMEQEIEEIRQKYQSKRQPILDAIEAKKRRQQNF

[14] = biological target: Mitogen-activated protein kinase kinase kinase kinase 4 (Homo sapiens) (UniProt O95819); test: Inhibition of human recombinant HGK at 500 nM related to control ULK1
[15] = biological target: Homeodomain-interacting protein kinase 1 (Homo sapiens) (UniProt Q86Z02); test: Inhibition of human recombinant HIPK1 at 500 nM in presence of ATP by radiometric assay relative to control
[16] = biological target: Eukaryotic translation initiation factor 2-alpha kinase 1 (Homo sapiens) (UniProt Q9BQI3); test: Inhibition of human recombinant HRI at 500 nM related to control ULK1
[17] = biological target: 5'-AMP-activated protein kinase catalytic subunit alpha-1 (Homo sapiens) (UniProt Q13131); test: Inhibition of human recombinant AMPKa1 at 500 nM in presence of ATP by radiometric assay relative to control
Method in brief: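 Panel of 327 recombinant human kinases, each assayed in vitro by radiometric activity assay in duplicate at a single inhibitor concentration per compound, chosen with reference to its ULK1 inhibition. Activity remaining was expressed as percent of vehicle control, and percent inhibition was calculated as 100 minus percent activity remaining.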

Death-associated protein kinase 3 (Homo sapiens), sequence (O43293 whole entry, looked up): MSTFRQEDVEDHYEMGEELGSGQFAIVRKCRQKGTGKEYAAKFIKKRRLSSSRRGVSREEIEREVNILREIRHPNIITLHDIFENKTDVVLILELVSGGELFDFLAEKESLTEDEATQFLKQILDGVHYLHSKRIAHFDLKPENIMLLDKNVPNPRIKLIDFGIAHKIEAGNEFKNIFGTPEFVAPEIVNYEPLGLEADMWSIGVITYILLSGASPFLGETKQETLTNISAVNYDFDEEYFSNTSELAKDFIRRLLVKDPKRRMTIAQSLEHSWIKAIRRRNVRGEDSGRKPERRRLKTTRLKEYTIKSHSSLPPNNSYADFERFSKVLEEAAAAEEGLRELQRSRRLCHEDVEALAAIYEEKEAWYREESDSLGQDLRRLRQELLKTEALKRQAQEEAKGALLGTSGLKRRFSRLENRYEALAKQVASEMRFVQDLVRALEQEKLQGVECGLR

## O=C(N[C@@H](C1CC1)C(F)(F)F)c1cc(-c2cnn3cc(-c4ccc(F)cc4)cnc23)cs1
[1]
  inhibition: 43%
[2]
  fold change (FC): 0.11
[3]
  inhibition: 0%
[4]
  inhibition: 0%
[5]
  fold change (FC): 0.1
[6]
  inhibition: 47%
[7]
  fold change (FC): 0
[8]
  fold change (FC): 0.01
[9]
  inhibition: 0%
[10]
  inhibition: 0%

## CC(C)[C@H](NC(=O)c1cc(-c2cnn3cc(-c4ccc(OCCN5CCCCC5)cc4)cnc23)cs1)C(F)(F)F
[11]
  inhibition: 0%
[12]
  inhibition: 10%

## CNC(=O)c1ccccc1Oc1nc(Nc2cc(OC)c(OC)c(OC)c2)ncc1Br
[13]
  fold change (FC): 0
[14]
  fold change (FC): 0
[15]
  inhibition: 3%
[16]
  fold change (FC): 0
[17]
  inhibition: 51%

From ChEMBL document CHEMBL5653631, “A Potent and Selective ULK1 Inhibitor Suppresses Autophagy and Sensitizes Cancer Cells to Nutrient Stress” (iScience, 2018)
